From ChEMBL document CHEMBL2311400, “Synthesis and biological evaluation of 4-(aminomethyl)-1-hydroxypyrazole analogues of muscimol as γ-aminobutyric acid(a) receptor agonists” (J Med Chem, 2013)
One block for each molecule: values may come before it. The source made the active and inactive calls. The calls are words filed in the database; no cut-off is given here.

Legend:
[1] = biological target: T1, GABA-A receptor; alpha-1/beta-2/gamma-2 (Homo sapiens) (UniProt P14867+P47870+P18507); assay: Agonist activity at human GABAA alpha1beta2gamma2S receptor expressed in TSA201 cells at 300 to 500 uM after 1 min by FLIPR assay; assay type: cell-based
[2] = biological target: T2, Gamma-aminobutyric acid receptor subunit rho-1 (Homo sapiens, UniProt P24046); assay: Agonist activity at human GABAA rho1 receptor expressed in TSA201 cells at 300 to 500 uM after 1 min by FLIPR assay; assay type: cell-based
[3] = biological target: T3, GABA-A receptor; alpha-1/beta-2/gamma-2 (Homo sapiens, UniProt P14867+P18507+P47870); assay: Agonist activity at human GABAA alpha1beta2gamma2S receptor expressed in TSA201 cells after 1 min by FLIPR assay; assay type: cell-based
T3 sequence (P14867 whole entry): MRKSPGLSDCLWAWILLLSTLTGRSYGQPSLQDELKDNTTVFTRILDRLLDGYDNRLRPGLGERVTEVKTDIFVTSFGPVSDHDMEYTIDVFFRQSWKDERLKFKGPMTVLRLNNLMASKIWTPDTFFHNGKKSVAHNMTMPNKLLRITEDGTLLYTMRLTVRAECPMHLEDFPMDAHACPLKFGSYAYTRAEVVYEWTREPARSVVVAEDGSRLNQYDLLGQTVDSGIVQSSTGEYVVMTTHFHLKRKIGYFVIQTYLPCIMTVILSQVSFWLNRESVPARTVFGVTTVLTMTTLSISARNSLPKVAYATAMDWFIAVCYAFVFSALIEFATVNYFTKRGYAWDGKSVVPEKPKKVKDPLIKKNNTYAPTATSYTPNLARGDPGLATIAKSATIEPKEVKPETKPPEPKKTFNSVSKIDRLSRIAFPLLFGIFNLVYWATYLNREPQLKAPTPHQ
T3 sequence (P47870 whole entry): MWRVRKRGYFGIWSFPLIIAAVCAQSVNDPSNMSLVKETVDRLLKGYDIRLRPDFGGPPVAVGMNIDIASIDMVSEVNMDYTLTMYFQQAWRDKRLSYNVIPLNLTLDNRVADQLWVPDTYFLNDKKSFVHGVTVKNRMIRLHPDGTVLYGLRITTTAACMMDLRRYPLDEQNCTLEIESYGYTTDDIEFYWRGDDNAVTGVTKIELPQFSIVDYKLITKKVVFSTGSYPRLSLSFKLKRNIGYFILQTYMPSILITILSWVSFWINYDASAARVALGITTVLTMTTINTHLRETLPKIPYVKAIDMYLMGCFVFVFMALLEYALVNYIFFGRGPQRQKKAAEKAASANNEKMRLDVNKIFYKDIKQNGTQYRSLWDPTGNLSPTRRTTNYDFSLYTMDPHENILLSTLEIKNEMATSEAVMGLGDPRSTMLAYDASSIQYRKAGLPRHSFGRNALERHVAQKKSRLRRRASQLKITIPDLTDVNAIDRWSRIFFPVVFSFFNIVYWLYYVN
T3 sequence (P18507 whole entry): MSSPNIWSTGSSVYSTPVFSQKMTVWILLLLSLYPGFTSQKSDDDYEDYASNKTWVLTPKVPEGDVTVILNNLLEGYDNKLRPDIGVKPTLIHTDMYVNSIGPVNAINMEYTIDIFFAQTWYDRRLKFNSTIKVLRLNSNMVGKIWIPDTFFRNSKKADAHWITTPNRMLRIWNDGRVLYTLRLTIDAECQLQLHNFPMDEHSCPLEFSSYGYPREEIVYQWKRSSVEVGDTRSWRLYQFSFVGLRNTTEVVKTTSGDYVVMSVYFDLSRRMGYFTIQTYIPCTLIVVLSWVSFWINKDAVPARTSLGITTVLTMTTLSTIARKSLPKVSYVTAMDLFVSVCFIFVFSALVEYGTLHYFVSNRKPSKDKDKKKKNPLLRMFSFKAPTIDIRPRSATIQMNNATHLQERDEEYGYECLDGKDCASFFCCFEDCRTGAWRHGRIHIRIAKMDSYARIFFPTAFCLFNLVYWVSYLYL
Method in brief: (§1)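 tsA201 cells transfected with 1 μg α (1, 2, 3 or 5), 1 μg β2 and 3 μg γ2S cDNA (Polyfect). Cells replated onto poly-D-lysine plates and assayed 16–24 h later. Loaded with FMP blue dye in Krebs buffer pH 7.4 for 30 min at 37 °C.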

[4] = biological target: T2, Gamma-aminobutyric acid receptor subunit rho-1; assay: Agonist activity at human GABAA rho1 receptor expressed in TSA201 cells after 1 min by FLIPR assay; assay type: cell-based
Method in brief: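 tsA201 cells transfected with 5 μg human ρ1 cDNA, then plated on poly-D-lysine plates for 16–24 h. Loaded with FLIPR membrane potential blue dye in Krebs buffer (pH 7.4), 30 min at 37 °C. Emission at 560 nm (excitation 530 nm) recorded before and up to 1 min after agonist addition. Curves fitted from ΔFU; duplicate, at least three times.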

[5] = Displacement of [3H]muscimol from GABAA receptor in rat synaptic membrane after 60 mins by scintillation counting analysis; assay type: cell membranes
Method in brief: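 Membranes from cortex and central hemispheres of male SPRD rat brains, washed repeatedly in 50 mM Tris-HCl pH 7.4. 70–80 μg protein per well incubated with [3H]muscimol. Separated by GF/C filtration with ice-cold buffer washes; bound radioactivity counted by scintillation. Nonspecific binding defined with 1.0 mM GABA.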

[6] = biological target: T4, GABA A receptor alpha-3/beta-2/gamma-2 (Homo sapiens, UniProt P18507+P34903+P47870); assay: Agonist activity at human GABAA alpha3beta2gamma2S receptor expressed in TSA201 cells after 1 min by FLIPR assay; assay type: cell-based; method in brief: as §1
T4 sequence (P47870 whole entry): T3 sequence (P47870 whole entry)
T4 sequence (P18507 whole entry): T3 sequence (P18507 whole entry)
T4 sequence (P34903 whole entry): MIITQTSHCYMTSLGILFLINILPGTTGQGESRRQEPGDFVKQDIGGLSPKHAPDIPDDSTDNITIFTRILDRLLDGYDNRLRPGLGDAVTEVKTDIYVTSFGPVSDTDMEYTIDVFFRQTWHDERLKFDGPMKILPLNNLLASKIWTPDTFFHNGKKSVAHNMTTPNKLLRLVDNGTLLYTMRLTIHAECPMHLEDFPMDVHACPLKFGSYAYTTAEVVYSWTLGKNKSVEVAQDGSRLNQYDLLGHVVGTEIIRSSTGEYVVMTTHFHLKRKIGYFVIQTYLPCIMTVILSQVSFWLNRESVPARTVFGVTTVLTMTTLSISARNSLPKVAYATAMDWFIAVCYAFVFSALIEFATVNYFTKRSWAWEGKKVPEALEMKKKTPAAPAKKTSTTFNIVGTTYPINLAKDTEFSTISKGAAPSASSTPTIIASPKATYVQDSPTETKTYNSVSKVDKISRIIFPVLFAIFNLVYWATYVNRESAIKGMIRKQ

[7] = Agonist activity at human GABAA alpha5beta2gamma2S receptor expressed in TSA201 cells after 1 min by FLIPR assay; assay type: cell-based; conditions: tsA201, 1 min
[8] = biological target: T5, GABA A receptor alpha-2/beta-2/gamma-2 (Homo sapiens, UniProt P18507+P47869+P47870); assay: Agonist activity at human GABAA alpha2beta2gamma2S receptor expressed in TSA201 cells after 1 min by FLIPR assay; assay type: cell-based; method in brief: as §1
T5 sequence (P47870 whole entry): T3 sequence (P47870 whole entry)
T5 sequence (P18507 whole entry): T3 sequence (P18507 whole entry)
T5 sequence (P47869 whole entry): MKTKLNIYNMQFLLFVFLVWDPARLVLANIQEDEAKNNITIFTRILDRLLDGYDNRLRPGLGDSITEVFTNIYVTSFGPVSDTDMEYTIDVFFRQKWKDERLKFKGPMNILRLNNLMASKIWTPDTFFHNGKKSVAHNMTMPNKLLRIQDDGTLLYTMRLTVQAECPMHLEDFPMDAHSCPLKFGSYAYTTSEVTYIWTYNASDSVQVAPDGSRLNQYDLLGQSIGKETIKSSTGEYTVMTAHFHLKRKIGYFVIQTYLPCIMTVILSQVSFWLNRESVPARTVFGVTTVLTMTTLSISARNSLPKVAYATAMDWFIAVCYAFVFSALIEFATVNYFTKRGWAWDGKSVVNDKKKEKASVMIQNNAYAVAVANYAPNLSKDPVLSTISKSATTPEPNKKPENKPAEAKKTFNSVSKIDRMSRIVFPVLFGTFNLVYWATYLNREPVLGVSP

[9] = biological target: T1, GABA-A receptor; alpha-1/beta-2/gamma-2 (Homo sapiens); assay: Agonist activity at human GABAA alpha1beta2gamma2S receptor expressed in HEK293 cells by patch clamp electrophysiology assay relative to GABA; assay type: cell-based
[10] = biological target: T3, GABA-A receptor; alpha-1/beta-2/gamma-2; assay: Agonist activity at human GABAA alpha1beta2gamma2S receptor expressed in HEK293 cells by patch clamp electrophysiology assay; assay type: cell-based
[11] = biological target: T2, Gamma-aminobutyric acid receptor subunit rho-1; assay: Agonist activity at human GABAA rho1 receptor expressed in HEK293 cells at up to 300 uM by patch clamp electrophysiology assay; assay type: cell-based

T2 sequence (P24046 whole entry): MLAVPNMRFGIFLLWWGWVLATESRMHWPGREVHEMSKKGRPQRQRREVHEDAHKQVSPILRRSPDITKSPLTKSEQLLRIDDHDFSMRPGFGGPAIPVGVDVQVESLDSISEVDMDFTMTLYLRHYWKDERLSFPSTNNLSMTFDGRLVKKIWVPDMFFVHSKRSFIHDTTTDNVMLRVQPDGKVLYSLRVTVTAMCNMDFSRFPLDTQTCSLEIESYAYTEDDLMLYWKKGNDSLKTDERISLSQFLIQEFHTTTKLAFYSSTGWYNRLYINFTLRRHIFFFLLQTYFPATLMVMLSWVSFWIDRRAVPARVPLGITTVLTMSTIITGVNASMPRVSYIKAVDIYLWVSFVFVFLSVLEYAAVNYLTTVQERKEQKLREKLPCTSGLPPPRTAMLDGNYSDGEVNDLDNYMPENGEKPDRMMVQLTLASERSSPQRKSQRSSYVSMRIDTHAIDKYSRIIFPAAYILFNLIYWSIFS

Structure (SMILES): NCc1cn(O)nc1-c1ccc(-c2ccccc2)cc1
- Activity [1]: inactive
- Activity [2]: inactive
- EC50 [3]: > 300 µM
- EC50 [4]: > 500 µM
- Ki [5]: 13 µM
- pKi [5]: 4.89

Structure (SMILES): NCc1cc(O)no1 [MUSCIMOL]
- EC50 [6]: 0.21 µM
- EC50 [3]: 0.54 µM
- EC50 ([7]; read-out: EC50): 0.054 µM
- EC50 ([7]; read-out: pEC50 (converted)): 0.0537 µM
- EC50 [4]: 0.7 µM
- Ki [5]: 0.007 µM
- EC50 [8]: 0.41 µM

- Ki [5]: > 100 µM
Structure (SMILES): NCc1cn(O)nc1N

- Ki [5]: > 100 µM
Structure (SMILES): NCc1cn(O)nc1CCc1ccccc1

Structure (SMILES): Oc1noc2c1CCNC2 [GABOXADOL]
- EC50 [3]: 14 µM
- Ki [5]: 0.16 µM

Structure (SMILES): NCc1cn(O)nc1-c1ccccc1
- EC50 [3]: > 500 µM
- EC50 [4]: > 500 µM
- Ki [5]: > 100 µM

Structure (SMILES): Cc1c(CN)cnn1O
- Rmax [9]: > 64%
- EC50 [3]: > 500 µM
- EC50 [4]: > 500 µM
- EC50 [10]: > 10 µM
- Ki [5]: 15 µM
- pKi [5]: 4.82
- Activity [11]: inactive

- Ki [5]: > 100 µM
Structure (SMILES): On1cc2c(n1)CCNC2

- Ki [5]: 68 µM
- pKi [5]: 4.16
Structure (SMILES): Cc1nn(O)cc1CN

Structure (SMILES): NCc1cn(O)nc1I
- EC50 [3]: > 500 µM
- EC50 [4]: > 500 µM
- Ki [5]: 32 µM
- pKi [5]: 4.5
